Results from paper PMC3701955 (Bioorganic & medicinal chemistry, 2012).
Read-outs that look alike come from different tables or passages of the source.

How the values were obtained:
[1] = molecular target: T1, OTR of the CNS (Rattus norvegicus, UniProt P70536); assay: PET imaging of the brain using a rat model; assay type: in vivo, Sprague–Dawley rats; conditions: rats, 90 min ([18F]3) or 45 min ([11C]4) scan
T1 sequence (P70536 1-388): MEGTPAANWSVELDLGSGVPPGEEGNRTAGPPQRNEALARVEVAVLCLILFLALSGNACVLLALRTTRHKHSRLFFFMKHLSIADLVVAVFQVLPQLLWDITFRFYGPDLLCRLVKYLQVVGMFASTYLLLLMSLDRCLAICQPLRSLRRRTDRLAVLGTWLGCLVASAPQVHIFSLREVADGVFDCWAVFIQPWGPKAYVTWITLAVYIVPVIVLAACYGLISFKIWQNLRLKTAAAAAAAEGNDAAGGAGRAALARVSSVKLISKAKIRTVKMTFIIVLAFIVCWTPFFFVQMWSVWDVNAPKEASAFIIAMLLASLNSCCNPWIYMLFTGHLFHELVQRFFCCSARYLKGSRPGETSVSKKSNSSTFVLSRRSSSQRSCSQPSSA

[2] = assay type: in vivo; conditions: female Sprague–Dawley rats, iv; for Biodistribution of radioactivity in brain region, Amygdala / Biodistribution of radioactivity in brain region, Basal Hypothalamus / Biodistribution of radioactivity in brain region, Cerebellum / Biodistribution of radioactivity in brain region, Dorsal Striatum / Biodistribution of radioactivity in brain region, Remaining Brain / Biodistribution of radioactivity, Blood / Biodistribution of radioactivity, Heart / Biodistribution of radioactivity, Kidney / Biodistribution of radioactivity, Liver / Biodistribution of radioactivity, Lung / Biodistribution of radioactivity, Muscle / Biodistribution of radioactivity, Uterus / Biodistribution of radioactivity, Brain: mean ± SD; for Biodistribution of radioactivity, Brain: total brain
[3] = tested on: OTR and V1aR; assay: Receptor autoradiography with the radioligand on prairie vole brain slices; assay type: binding; conditions: 70 pM radioligand
In short: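 Prairie vole brains were cut at 20 μm from prefrontal cortex through nucleus accumbens and ventral pallidum, stored at −80 °C, and thawed. Sections were dipped in 0.1% paraformaldehyde/PBS pH 7.4 and rinsed in 50 mM Tris pH 7.4. They were incubated 1 h with 70 pM radioiodinated test compound without competitor, then washed in 50 mM Tris + 2% MgCl2 pH 7.4, air-dried, and exposed to film 72 h. Six animals per study.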

For `CS(=O)(=O)N1CCC(Oc2ccc(CC(=O)N3CCC(N4C(=O)CCc5ccccc54)CC3)c(O[11CH3])c2)CC1` [[^11C]4, 1-(1-(2-(2-[^11C]methoxy-4-((1-(methylsulfonyl)piperidin-4-yl)oxy)phenyl)acetyl)piperidin-4-yl)-3,4-dihydroquin olin-2(1H)-one], the “viability for in vivo PET imaging of brain OTR” value [1] was “not viable for in vivo PET imaging of the OTR of the CNS”.
In the case of `CS(=O)(=O)N1CCC(Oc2ccc(CC(=O)N3CCC(N4C(=O)CCc5ccccc54)CC3)c(OC/C=C\[125I])c2)CC1` [[^125I]2, (Z)-1-(1-(2-(2-(3-[125I] Iodoallyloxy)-4-(1-(methylsulfonyl)piperidin-4-yloxy)phenyl)acetyl)piperidin-4-yl)-3,4-dihydroquinolin-2(1H)-one], the “in vivo stability of the radiolabel (thyroid / bone uptake over time)” value [2] is reported as “broken down readily in vivo at the iodine position”, the “Biodistribution of radioactivity in brain region, Amygdala” value (“Biodistribution … Amygdala” for short) ([2]; 15 min) is reported as 0.06 ± 0.01 %ID/g and the “Biodistribution of radioactivity in brain region, Basal Hypothalamus” value (shortened to “Biodistribution … Basal Hypothalamus”) ([2]; 15 min) is reported as 0.04 ± 0.01 %ID/g. The “Biodistribution of radioactivity in brain region, Cerebellum” value (“Biodistribution … Cerebellum” for short) ([2]; 15 min) was 0.03 ± 0.01 %ID/g, the “Biodistribution of radioactivity in brain region, Dorsal Striatum” value (“Biodistribution … Dorsal Striatum” below) ([2]; 15 min) was 0.03 ± 0.01 %ID/g and the “Biodistribution of radioactivity in brain region, Remaining Brain” value (“Biodistribution … Remaining Brain” below) ([2]; 15 min) was 0.03 ± 0.01 %ID/g. The “Biodistribution of radioactivity, Blood” value ([2]; 15 min) was 0.22 ± 0.14 %ID/g, the “Biodistribution of radioactivity, Heart” value ([2]; 15 min) was 0.51 ± 0.41 %ID/g and the “Biodistribution of radioactivity, Kidney” value ([2]; 15 min) was 0.38 ± 0.20 %ID/g. For the same compound, the “Biodistribution of radioactivity, Liver” value ([2]; 15 min) was 2.12 ± 1.73 %ID/g, the “Biodistribution of radioactivity, Lung” value ([2]; 15 min) was 1.79 ± 1.78 %ID/g and the “Biodistribution of radioactivity, Muscle” value ([2]; 15 min) was 0.10 ± 0.09 %ID/g. For the same compound, the “Biodistribution of radioactivity, Uterus” value ([2]; 15 min) was 0.22 ± 0.16 %ID/g, the “Biodistribution of radioactivity, Brain” value ([2]; 15 min) was 0.02 ± 0.01 %ID/g and the “Biodistribution … Amygdala” value ([2]; 30 min) was 0.08 ± 0.06 %ID/g. For the same compound, the “Biodistribution … Basal Hypothalamus” value ([2]; 30 min) was 0.03 ± 0.01 %ID/g, the “Biodistribution … Cerebellum” value ([2]; 30 min) was 0.03 ± 0.01 %ID/g and the “Biodistribution … Dorsal Striatum” value ([2]; 30 min) was 0.03 ± 0.01 %ID/g. For the same compound, the “Biodistribution … Remaining Brain” value ([2]; 30 min) was 0.02 ± 0.01 %ID/g, the “Biodistribution of radioactivity, Blood” value ([2]; 30 min) was 0.23 ± 0.23 %ID/g and the “Biodistribution of radioactivity, Heart” value ([2]; 30 min) was 0.39 ± 0.38 %ID/g. For the same compound, the “Biodistribution of radioactivity, Kidney” value ([2]; 30 min) was 0.31 ± 0.27 %ID/g, the “Biodistribution of radioactivity, Liver” value ([2]; 30 min) was 1.91 ± 1.88 %ID/g and the “Biodistribution of radioactivity, Lung” value ([2]; 30 min) was 1.02 ± 1.13 %ID/g. The “Biodistribution of radioactivity, Muscle” value ([2]; 30 min) was 0.09 ± 0.08 %ID/g, the “Biodistribution of radioactivity, Uterus” value ([2]; 30 min) was 0.16 ± 0.16 %ID/g and the “Biodistribution of radioactivity, Brain” value ([2]; 30 min) was 0.02 ± 0.01 %ID/g. For the same compound, the “Biodistribution … Amygdala” value ([2]; 60 min) was 0.06 ± 0.01 %ID/g, the “Biodistribution … Basal Hypothalamus” value ([2]; 60 min) was 0.03 ± 0.01 %ID/g and the “Biodistribution … Cerebellum” value ([2]; 60 min) was 0.03 ± 0.01 %ID/g. For the same compound, the “Biodistribution … Dorsal Striatum” value ([2]; 60 min) was 0.02 ± 0.01 %ID/g, the “Biodistribution … Remaining Brain” value ([2]; 60 min) was 0.02 ± 0.01 %ID/g and the “Biodistribution of radioactivity, Heart” value ([2]; 60 min) was 0.39 ± 0.12 %ID/g. For the same compound, the “Biodistribution of radioactivity, Kidney” value ([2]; 60 min) was 0.46 ± 0.04 %ID/g, the “Biodistribution of radioactivity, Liver” value ([2]; 60 min) was 3.01 ± 0.50 %ID/g and the “Biodistribution of radioactivity, Lung” value ([2]; 60 min) was 0.66 ± 0.32 %ID/g. The “Biodistribution of radioactivity, Muscle” value ([2]; 60 min) was 0.15 ± 0.03 %ID/g, the “Biodistribution of radioactivity, Uterus” value ([2]; 60 min) was 0.31 ± 0.08 %ID/g and the “Biodistribution of radioactivity, Brain” value ([2]; 60 min) was 0.02 ± 0.01 %ID/g. For the same compound, the “Biodistribution … Basal Hypothalamus” value ([2]; 120 min) was 0.04 ± 0.01 %ID/g, the “Biodistribution … Cerebellum” value ([2]; 120 min) was 0.03 ± 0.01 %ID/g and the “Biodistribution … Dorsal Striatum” value ([2]; 120 min) was 0.02 ± 0.01 %ID/g. For the same compound, the “Biodistribution … Remaining Brain” value ([2]; 120 min) was 0.02 ± 0.01 %ID/g, the “Biodistribution of radioactivity, Blood” value ([2]; 120 min) was 0.31 ± 0.17 %ID/g and the “Biodistribution of radioactivity, Kidney” value ([2]; 120 min) was 0.29 ± 0.15 %ID/g. For the same compound, the “Biodistribution of radioactivity, Liver” value ([2]; 120 min) was 1.91 ± 1.02 %ID/g, the “Biodistribution of radioactivity, Lung” value ([2]; 120 min) was 0.41 ± 0.27 %ID/g and the “Biodistribution of radioactivity, Muscle” value ([2]; 120 min) was 0.10 ± 0.05 %ID/g. The “Biodistribution of radioactivity, Uterus” value ([2]; 120 min) was 0.22 ± 0.13 %ID/g, the “Biodistribution of radioactivity, Brain” value ([2]; 120 min) was 0.02 ± 0.01 %ID/g and the “autoradiographic binding to brain regions” value [3] was “bind to receptors in the NAcc and VP”.
